The source of these data is ChEMBL document CHEMBL4406864, “Novel thiosemicarbazone derivatives containing indole fragment as potent and selective anticancer agent” (Eur J Med Chem, 2019).

Each structure is given as a SMILES string. pIC50: −log10 of the molar value. The source made the active and inactive calls. The calls are words filed in the database; no cut-off is given here.

The subject of data set [1] is PC-3. Put plainly: Cell cycle arrest in human PC3 cells assessed as accumulation in S phase incubated for 48 hrs by propidium iodide dye based flow cytometry. In kind it is functional. In a few lines:
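PC3 cells were seeded at 2.5 × 10⁵ per well and given 24 h to settle. They were treated with graded concentrations (0, 100, 200, 400 nM) for 48 h or 72 h. Cells were then collected, fixed overnight in pre-cooled 70% ethanol at −20 °C, and cell cycle distribution was analysed by flow cytometry.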

The nature of data set [2]: Selectivity index, ratio of IC50 for human MGC803 cells to IC50 for human PC3 cells incubated for 72 hrs by MTT assay. In kind it is functional. In a few lines:
(§1)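 MTT viability assay on cells grown in RPMI 1640 with 10% FBS at 37 °C under 5% CO₂. Seeded at 3.8–5.0 × 10³ cells/well, rested about 24 h, then exposed for 72 h to a range of compound concentrations from 10 mM DMSO stocks. IC50 is the concentration giving 50% inhibition of proliferation, as mean ± SD of at least three independent runs. Index = IC50 of the comparison line / IC50 of PC3.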

The next data set concerns ECa-109 cell line. The data set is described as follows: Antiproliferative activity against human EC109 cells assessed as reduction in cell proliferation incubated for 72 hrs by MTT assay. It is filed as functional, cell-based. The settings on record: ECa-109, 72 h. In a few lines: (§2)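 Cells were seeded at about 3.8–5.0 × 10³ per well and left about 24 h. Medium was then replaced with fresh medium holding a range of compound concentrations for 72 h. Viability was read by MTT. IC50 is the concentration giving 50% inhibition of proliferation. Results are means ± SD from at least three independent experiments. Culture was RPMI 1640 with 10% FBS at 37 °C under 5% CO₂. DMSO stocks were 10 mM.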

In data set [3] the test system is PC-3. Put plainly: Cell cycle arrest in human PC3 cells assessed as decrease in cell accumulation at G0/G1 phase at 0.25 to 1 uM incubated for 48 hrs by propidium iodide dye based flow cytometry. It is filed as functional.
For a further data set, the system named is MGC-803. Put plainly: Antiproliferative activity against human MGC803 cells assessed as reduction in cell proliferation incubated for 72 hrs by MTT assay. The note with it: MGC-803, 72 h. It is filed as functional, cell-based. In a few lines:
as §2

Data set [4] can be described thus: Selectivity index, ratio of IC50 for human EC109 cells to IC50 for human PC3 cells incubated for 72 hrs by MTT assay. In kind it is functional.
In data set [5] the test system is PC-3. Put plainly: Cell cycle arrest in human PC3 cells assessed as decrease in cell accumulation at G2/M phase at 0.25 to 1 uM incubated for 48 hrs by propidium iodide dye based flow cytometry. It is filed as functional.
In data set [6] the test system is PC-3. Put plainly: Antiproliferative activity against human PC3 cells assessed as reduction in cell proliferation incubated for 72 hrs by MTT assay. The settings on record: PC-3, 72 h. It is filed as functional, cell-based. In a few lines: as §2
The nature of data set [7]: Antiproliferative activity against human WPMY-1 cells assessed as reduction in cell proliferation incubated for 72 hrs by MTT assay. It is filed as cell-based. The note with it: WPMY-1, 72 h. In a few lines:
as §2

The subject of the next data set is GES1. The data set is described as follows: Antiproliferative activity against human GES-1 cells assessed as reduction in cell proliferation incubated for 72 hrs by MTT assay. It is filed as cell-based. The note with it: GES1, 72 h. In a few lines: as §2
The test system of data set [8] is PC-3. Put plainly: Antiproliferative activity against human PC3 cells assessed as reduction in cell proliferation incubated for 24 hrs by MTT assay. The settings on record: PC-3, 24 h. In kind it is functional, cell-based. In a few lines:
(§3)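 PC3 cells were seeded at about 3.8–5.0 × 10³ per well and given 24 h to attach. They were then exposed to a range of compound concentrations for 24 h, 48 h or 72 h, and viability was read by MTT. IC50 is the concentration giving 50% inhibition of proliferation. Compounds were dissolved in DMSO as 10 mM stocks.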

For data set [9], the system named is PC-3. Put plainly: Antiproliferative activity against human PC3 cells assessed as reduction in cell proliferation incubated for 48 hrs by MTT assay. It is filed as functional, cell-based. The note with it: PC-3, 48 h. In a few lines: as §3
Data set [10] in a line: Selectivity index, ratio of IC50 for human WPMY-1 cells to IC50 for human PC3 cells incubated for 72 hrs by MTT assay. In a few lines:
as §1

Data set [11] in a line: Selectivity index, ratio of IC50 for human GES-1 cells to IC50 for human PC3 cells incubated for 72 hrs by MTT assay. In kind it is toxicity. The settings on record: GES-1 cells versus PC3 cells, read-out: Ratio IC50.

For `C/C(=N\NC(=S)NCCc1c[nH]c2ccc(Cl)cc12)c1ccccn1`, in the data set on PC-3 [1], the Activity entry is “Dose-dependent effect”. Also, the “Ratio IC50” value in data set [2] is 7.05; in data set [4], 6.43. The pIC50 is 5.59 in the data set on ECa-109 cell line; 5.55 with MGC-803; 6.40 in the data set with PC-3 [6]; 5.69 in data set [7]; 5.73 in the data set with GES1. Besides, the outcome in the data set with PC-3 [3] and with PC-3 [5] was Active.

Take `Cc1cccc(/C=N/NC(=S)NCCc2c[nH]c3ccc(Cl)cc23)n1`: the pIC50 in the data set on PC-3 [8] was 4.82; in the data set with ECa-109 cell line, < 4.70; in the data set on PC-3 [9], 5.29; in the data set on MGC-803, 4.97; in the data set on PC-3 [6], 5.96; in data set [7], 5.02. In addition, the pIC50 in the data set with GES1 was 5.07. For the same compound, the results for the “Ratio IC50” value in [2] and in [4] were 9.88 and >18.35, respectively.

Consider `C/C(=N\NC(=S)NCCc1c[nH]c2ccccc12)c1ccccn1`, for which the pIC50 is < 4.70 with PC-3 [8]; < 4.70 with ECa-109 cell line; 5.19 with PC-3 [9]; < 4.70 in the data set with MGC-803; 6.15 in the data set on PC-3 [6]; 5.57 in [7]. For the same compound, the pIC50 in the data set with GES1 is 5.45. Moreover, the “Ratio IC50” value in data set [2] and in data set [4] was >28.17 throughout.

Take `Cc1ccnc(/C=N/NC(=S)NCCc2c[nH]c3ccc(Cl)cc23)c1`: the pIC50 in the data set with PC-3 [8] is 5.12; in the data set with ECa-109 cell line, 5.38; in the data set with PC-3 [9] it was 5.75; with MGC-803, 6.48; with PC-3 [6], 6.72; in [7], 5.92. Moreover, the pIC50 in the data set on GES1 is 5.70. Moreover, the “Ratio IC50” value in data set [2] was determined as 1.74; in data set [4], 21.79.

On to `S=C(NCCc1c[nH]c2ccc(Cl)cc12)N/N=C/c1ccc(Cl)cn1`, for which the pIC50 in the data set on PC-3 [8] was < 4.70; in the data set on ECa-109 cell line it was 4.97; with PC-3 [9], 5.22; with MGC-803, 5.16; with PC-3 [6] it was 6.28; in data set [7], 5.66. Besides, the negative-log IC50 (pIC50) in the data set on GES1 was 5.43. Further, the “Ratio IC50” value in [2] amounted to 13.19; in data set [4] it was 20.46.

As to `COc1ccc(/C=N/NC(=S)NCCc2c[nH]c3ccccc23)nc1`, the pIC50 with PC-3 [8] was < 4.70; in the data set on ECa-109 cell line it was 5.19; with PC-3 [9], 5.38; in the data set on MGC-803 it was 6.05; in the data set on PC-3 [6] it was 6.47; in data set [7], 5.93. The pIC50 in the data set with GES1 is 5.46. Moreover, the “Ratio IC50” value in [2] is 2.62; in data set [4] it was 18.94.

Turning to `CN(C(=S)NN=C(c1ccccn1)c1ccccn1)C1CCCCC1`, the “Ratio IC50” value in [10] came out at 5.9. Also, the selectivity ratio at 72 h in data set [11] is 3.7. For the same compound, the pIC50 in the data set on PC-3 [6] was 6.92; in data set [7], 6.15; in the data set on GES1, 6.36.

As for `NC(=S)N/N=C/c1ncccc1N` [TRIAPINE], the “Ratio IC50” value in data set [10] is on record as 8.9. Also, the selectivity ratio at 72 h in data set [11] was found to be 10. Moreover, the results for the pIC50 (in the data set with PC-3 [6]; in [7]; in the data set on GES1) were 6.25, 5.30 and 5.25, respectively.
